Assay results taken from ChEMBL document CHEMBL4130456 (ACS Med Chem Lett, 2017).
The source made the active and inactive calls. The calls are words filed in the database; no cut-off is given here.

How the values were obtained:
Rattus norvegicus [1] = assay: In-vivo inhibition of PI3Kdelta in sheep RBC-sensitized OFA-rat assessed as reduction in antigen-specific antibody response to SRBC by measuring plaque formation at 3 mg/kg, po bid treated for 4 days starting from day 1 of immunization by microscopic method relative to control; type: functional
Rattus norvegicus [2] = assay: Dose normalized Cmax in Sprague-Dawley rat at 3 mg/kg, po by RP-HPLC analysis; type: ADME, organism-based; conditions: in vivo
Rattus norvegicus [3] = assay: (§1) Antiarthritic activity in Lewis rat type-2 collagen-induced arthritis model assessed as reduction in IgG antibodies at 3 to 10 mg/kg, po bid administered prior to disease onset for 19 days starting from 5 days post type-2 collagen-induction measured post last dose by ELISA; type: functional, organism-based
Summary of the method: (§2)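 Rat collagen-induced arthritis, prophylactic regimen: dosing starts before disease onset, b.i.d. Readouts are anti-rat collagen antibodies, paw swelling, and histology (inflammatory cell infiltration, proteoglycan loss, joint erosion).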

Cynomolgus monkey [4] = assay: Dose normalized AUC in cynomolgus monkey at 0.1 mg/kg, iv by RP-HPLC analysis; type: ADME, organism-based, Macaca fascicularis; conditions: in vivo
Rattus norvegicus [5] = assay: In-vivo inhibition of PI3Kdelta in sheep RBC-sensitized OFA-rat assessed as reduction in antigen-specific antibody response to SRBC by measuring plaque formation at 30 mg/kg, po bid treated for 4 days starting from day 1 of immunization by microscopic method relative to control; type: functional
Rattus norvegicus [6] = assay: Antiarthritic activity in Lewis rat type-2 collagen-induced arthritis model assessed as reduction in paw swelling at 10 mg/kg, po bid administered after disease onset for 40 days starting from 14 days post type-2 collagen-induction measured 3 times a week up to 41 days; type: functional, organism-based
Summary of the method: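 Rat collagen-induced arthritis, therapeutic regimen: dosing begins once marked paw swelling is present, 10 mg/kg b.i.d.; readout is paw swelling.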

Rattus norvegicus [7] = assay: Dose normalized AUC in Sprague-Dawley rat at 30 mg/kg, po by RP-HPLC analysis; type: ADME, organism-based; conditions: in vivo
[8] = target: DNA-dependent protein kinase catalytic subunit (Homo sapiens, UniProt P78527); assay: Inhibition of DNA-PK (unknown origin) using peptide substrate assessed as reduction in incorporation of radioactive 33p into substrate by liquid scintillation counting method
Rattus norvegicus [9] = assay: Toxicity in Lewis rat type-2 collagen-induced arthritis model at 3 to 10 mg/kg, po bid; type: organism-based; conditions: in vivo
Summary of the method: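 Rat collagen-induced arthritis, dosed b.i.d. either prophylactically (before disease onset) or therapeutically (once paw swelling was evident). Tolerability was judged by overt signs of toxicity across the multi-dose study. Disease endpoints were anti-rat collagen antibodies, paw swelling, inflammatory cell infiltration, proteoglycan loss and joint erosion.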

[10] = Clearance in cynomolgus monkey at 0.1 mg/kg, iv by RP-HPLC analysis; type: ADME, organism-based, Macaca fascicularis; conditions: in vivo
[11] = target: T1, Phosphatidylinositol 4,5-bisphosphate 3-kinase catalytic subunit alpha isoform (Homo sapiens, UniProt P42336); assay: Inhibition of recombinant human myristoylated PI3Kalpha catalytic domain expressed in Rat1 cells assessed as reduction in Akt phosphorylation at […] residue after 1 hr by alpha screen Surefire assay; type: cell-based
T1 sequence (P42336 whole entry, the tested form may be a part, canonical isoform): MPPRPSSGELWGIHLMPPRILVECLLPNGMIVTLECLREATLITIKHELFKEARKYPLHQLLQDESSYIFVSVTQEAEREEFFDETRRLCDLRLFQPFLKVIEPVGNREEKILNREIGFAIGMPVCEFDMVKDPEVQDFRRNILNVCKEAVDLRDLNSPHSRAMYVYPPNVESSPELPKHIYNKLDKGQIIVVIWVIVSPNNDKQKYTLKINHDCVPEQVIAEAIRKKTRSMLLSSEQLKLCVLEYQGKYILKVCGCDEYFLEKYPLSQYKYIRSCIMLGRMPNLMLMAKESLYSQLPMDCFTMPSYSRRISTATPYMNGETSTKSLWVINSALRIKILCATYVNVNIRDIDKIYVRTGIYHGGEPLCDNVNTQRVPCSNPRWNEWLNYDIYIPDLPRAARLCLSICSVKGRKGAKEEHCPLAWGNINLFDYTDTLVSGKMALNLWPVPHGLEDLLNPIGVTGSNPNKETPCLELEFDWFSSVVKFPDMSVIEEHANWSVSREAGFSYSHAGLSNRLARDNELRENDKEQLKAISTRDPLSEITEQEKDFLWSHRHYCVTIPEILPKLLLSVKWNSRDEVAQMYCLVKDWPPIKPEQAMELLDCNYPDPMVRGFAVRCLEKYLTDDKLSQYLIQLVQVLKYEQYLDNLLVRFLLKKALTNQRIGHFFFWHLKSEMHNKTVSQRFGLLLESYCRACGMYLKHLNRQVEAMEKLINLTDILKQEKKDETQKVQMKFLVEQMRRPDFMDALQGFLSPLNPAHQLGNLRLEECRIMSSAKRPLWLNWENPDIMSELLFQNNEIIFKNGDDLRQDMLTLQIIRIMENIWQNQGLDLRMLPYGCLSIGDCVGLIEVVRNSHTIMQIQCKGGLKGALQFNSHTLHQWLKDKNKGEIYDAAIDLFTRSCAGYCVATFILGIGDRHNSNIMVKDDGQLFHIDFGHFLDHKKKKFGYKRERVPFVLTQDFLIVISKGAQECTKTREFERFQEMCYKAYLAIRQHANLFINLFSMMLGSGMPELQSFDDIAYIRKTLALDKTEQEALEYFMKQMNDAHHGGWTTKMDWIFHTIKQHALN

Rattus norvegicus [12] = assay: In-vivo inhibition of PI3Kdelta in sheep RBC-sensitized OFA-rat assessed as reduction in antigen-specific antibody response to SRBC by measuring plaque formation at 10 mg/kg, po bid treated for 4 days starting from day 1 of immunization by microscopic method relative to control; type: functional
Canis familiaris = assay: Dose normalized Cmax in Beagle dog at 0.3 mg/kg, po by RP-HPLC analysis; type: ADME, organism-based, Canis lupus familiaris; conditions: in vivo
[13] = Oral bioavailability in cynomolgus monkey at 0.3 mg/kg by RP-HPLC analysis; type: ADME, organism-based, Macaca fascicularis; conditions: in vivo
[14] = target: T1, Phosphatidylinositol 4,5-bisphosphate 3-kinase catalytic subunit alpha isoform; assay: Inhibition of recombinant PI3Kalpha (unknown origin) using phosphatidyl inositol/n-Octyl-glucoside as substrate measured after 30 mins by KinaseGlo assay
[15] = Oral bioavailability in Beagle dog at 0.3 mg/kg by RP-HPLC analysis; type: ADME, organism-based, Canis lupus familiaris; conditions: in vivo
[16] = target: Ribosomal protein S6 kinase alpha-5 (Homo sapiens) (UniProt O75582); assay: Inhibition of wild-type human partial length RPS6KA5 expressed in bacterial expression system at 10 uM by Kinomescan method relative to control
Ribosomal protein S6 kinase alpha-5 (Homo sapiens), sequence (O75582 whole entry, looked up): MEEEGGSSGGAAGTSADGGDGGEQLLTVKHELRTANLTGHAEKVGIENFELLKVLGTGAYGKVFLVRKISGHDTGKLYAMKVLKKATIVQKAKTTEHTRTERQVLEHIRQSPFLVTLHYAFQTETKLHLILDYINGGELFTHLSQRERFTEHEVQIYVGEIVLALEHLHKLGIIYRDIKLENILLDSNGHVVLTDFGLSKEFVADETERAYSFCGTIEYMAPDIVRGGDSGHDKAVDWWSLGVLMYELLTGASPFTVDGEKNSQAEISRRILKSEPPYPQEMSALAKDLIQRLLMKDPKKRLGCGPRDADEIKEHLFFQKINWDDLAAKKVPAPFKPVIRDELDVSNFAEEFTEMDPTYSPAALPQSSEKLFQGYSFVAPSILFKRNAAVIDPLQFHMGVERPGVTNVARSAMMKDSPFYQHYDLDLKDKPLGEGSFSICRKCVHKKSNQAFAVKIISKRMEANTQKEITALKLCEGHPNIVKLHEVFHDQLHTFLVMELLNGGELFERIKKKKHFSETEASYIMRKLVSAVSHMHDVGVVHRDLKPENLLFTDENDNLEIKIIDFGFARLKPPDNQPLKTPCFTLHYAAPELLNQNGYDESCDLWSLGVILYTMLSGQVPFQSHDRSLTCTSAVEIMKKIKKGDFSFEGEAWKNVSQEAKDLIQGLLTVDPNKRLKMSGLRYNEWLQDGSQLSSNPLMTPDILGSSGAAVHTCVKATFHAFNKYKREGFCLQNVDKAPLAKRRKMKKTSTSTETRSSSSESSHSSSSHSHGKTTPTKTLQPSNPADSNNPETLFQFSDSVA

[17] = target: 5-hydroxytryptamine receptor 2B (Homo sapiens, UniProt P41595); assay: Inhibition of 5-HT2B (unknown origin) by calcium flux assay; type: functional
5-hydroxytryptamine receptor 2B, sequence (P41595 whole entry): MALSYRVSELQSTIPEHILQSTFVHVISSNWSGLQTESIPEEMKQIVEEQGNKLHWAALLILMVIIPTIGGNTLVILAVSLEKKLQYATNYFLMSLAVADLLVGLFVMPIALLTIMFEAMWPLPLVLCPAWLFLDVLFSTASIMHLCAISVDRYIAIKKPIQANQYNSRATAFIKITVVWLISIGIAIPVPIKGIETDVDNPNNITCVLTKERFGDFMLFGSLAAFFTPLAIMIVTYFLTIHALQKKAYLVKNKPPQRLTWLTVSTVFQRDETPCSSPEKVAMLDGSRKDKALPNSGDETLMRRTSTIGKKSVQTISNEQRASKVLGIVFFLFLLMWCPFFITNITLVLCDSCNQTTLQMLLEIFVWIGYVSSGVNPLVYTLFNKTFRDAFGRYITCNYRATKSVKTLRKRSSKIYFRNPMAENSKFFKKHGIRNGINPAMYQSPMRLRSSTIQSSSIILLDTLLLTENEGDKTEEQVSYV
Summary of the method: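 Part of a 50-target safety panel covering GPCRs, ion channels and transporters.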

[18] = target: Phosphatidylinositol 4,5-bisphosphate 3-kinase catalytic subunit beta isoform (Homo sapiens, UniProt P42338); assay: Inhibition of recombinant human myristoylated PI3Kbeta catalytic domain expressed in Rat1 cells assessed as reduction in Akt phosphorylation at […] residue after 1 hr by alpha screen Surefire assay; type: cell-based
Phosphatidylinositol 4,5-bisphosphate 3-kinase catalytic subunit beta isoform, sequence (P42338 whole entry, the tested form may be a part, canonical isoform): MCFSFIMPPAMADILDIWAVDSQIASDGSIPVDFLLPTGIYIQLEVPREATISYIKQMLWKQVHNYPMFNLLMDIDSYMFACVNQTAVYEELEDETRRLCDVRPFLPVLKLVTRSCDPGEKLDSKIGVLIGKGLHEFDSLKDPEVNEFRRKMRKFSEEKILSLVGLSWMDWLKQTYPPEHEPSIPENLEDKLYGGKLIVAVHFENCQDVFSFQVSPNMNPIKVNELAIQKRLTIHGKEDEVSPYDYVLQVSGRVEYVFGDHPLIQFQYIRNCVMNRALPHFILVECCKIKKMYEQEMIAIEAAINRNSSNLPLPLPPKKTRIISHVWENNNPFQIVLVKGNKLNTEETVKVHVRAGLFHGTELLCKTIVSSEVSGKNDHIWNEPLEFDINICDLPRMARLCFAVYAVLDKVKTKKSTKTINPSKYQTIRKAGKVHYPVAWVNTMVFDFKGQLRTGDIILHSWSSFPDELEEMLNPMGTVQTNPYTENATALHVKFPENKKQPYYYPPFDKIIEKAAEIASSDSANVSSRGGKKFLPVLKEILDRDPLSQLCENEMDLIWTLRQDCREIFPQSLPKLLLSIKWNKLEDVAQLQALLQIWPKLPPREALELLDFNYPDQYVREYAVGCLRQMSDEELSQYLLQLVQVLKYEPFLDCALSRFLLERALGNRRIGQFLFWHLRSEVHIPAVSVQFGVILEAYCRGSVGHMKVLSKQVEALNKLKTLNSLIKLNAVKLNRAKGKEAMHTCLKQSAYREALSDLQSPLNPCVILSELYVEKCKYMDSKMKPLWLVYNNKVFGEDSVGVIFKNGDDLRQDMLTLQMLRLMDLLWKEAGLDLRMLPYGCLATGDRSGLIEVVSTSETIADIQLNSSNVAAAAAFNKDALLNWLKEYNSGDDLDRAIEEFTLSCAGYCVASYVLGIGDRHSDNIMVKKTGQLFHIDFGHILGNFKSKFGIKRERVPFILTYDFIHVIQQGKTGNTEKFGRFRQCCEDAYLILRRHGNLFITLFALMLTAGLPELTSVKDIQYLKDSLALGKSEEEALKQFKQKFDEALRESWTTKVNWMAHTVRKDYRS

Rattus norvegicus [19] = assay: In-vivo inhibition of PI3Kdelta in po dosed sheep RBC-sensitized OFA-rat assessed as reduction in antigen-specific antibody response to SRBC by measuring plaque formation treated for 4 days starting from day 1 of immunization by microscopic method; type: functional, organism-based
[20] = Tmax in Beagle dog at 0.3 mg/kg, po by RP-HPLC analysis; type: ADME, organism-based, Canis lupus familiaris; conditions: in vivo
Mus musculus = assay: Antiinflammatory activity in po dosed C57BL/6J mouse ozone-induced lung inflammation model assessed as reduction in macrophage numbers in bronchoalveolar lavage pretreated for 1 hr followed by ozone exposure for 4 hrs and subsequent redosing measured after 24 hrs by Diff-quick staining based assay; type: functional
Summary of the method: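 Mouse ozone-induced lung inflammation. Inflammatory cells are counted in bronchoalveolar lavage (neutrophils, macrophages) across several doses. ED50 is derived from the dose–response.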

Cynomolgus monkey [21] = assay: Ex-vivo inhibition of PI3Kdelta in po dosed cynomolgus monkey assessed as reduction in anti-IgM-induced AKT phosphorylation at ser473 residue in whole blood pretreated up to 24 hrs followed by anti-IgM stimulation after 20 mins by flow cytometric analysis; type: functional, organism-based; conditions: Macaca fascicularis
[22] = Clearance in Sprague-Dawley rat at 1 mg/kg, iv by RP-HPLC analysis; type: ADME, organism-based; conditions: in vivo
[23] = Volume of distribution at steady state in Beagle dog at 0.1 mg/kg, iv by RP-HPLC analysis; type: ADME, organism-based, Canis lupus familiaris; conditions: in vivo, read-out: Vdss
Rattus norvegicus [24] = assay: as §1, with “proteoglycan loss” for “IgG antibodies”, “giemsa/safranin O staining based histopathological analysis” for “ELISA”; type: functional, organism-based; summary of the method: as §2

Cmax/dose (Rattus norvegicus [2]): 0.391 µM | AUC/dose (Cynomolgus monkey [4]): 2250 nM·h | AUC/dose (Rattus norvegicus [7]): 2107 nM·h | IC50 [8]: 0.88 µM | clearance [10]: 1.02 L/h/kg | IC50 [11]: 1.67 µM | Cmax/dose (Canis familiaris): 3.41 µM | bioavailability [13]: 13% | IC50 [14]: 0.244 µM | bioavailability [15]: 58% | inhibition [16]: 76% | IC50 [17]: 7.7 µM | IC50 [18]: 2.25 µM | Tmax [20]: 42 min | IC50 (Cynomolgus monkey [21]): 0.084 to 0.14 µM | clearance [22]: 1.68 L/h/kg | Vd [23]: 0.3 L/kg
Compound: CCC(=O)N1CC[C@H](Nc2ncnc3c2CN(c2cnc(OC)c(C(F)(F)F)c2)CC3)C1 [LENIOLISIB]
inhibition in vivo at 3 mg/kg (Rattus norvegicus [1]): 54% | Activity (Rattus norvegicus [3]): Active | inhibition in vivo at 30 mg/kg (Rattus norvegicus [5]): 96% | Activity (Rattus norvegicus [6]): Active | Activity (Rattus norvegicus [9]): Non-Toxic | inhibition in vivo at 10 mg/kg (Rattus norvegicus [12]): 73% | inhibition (Rattus norvegicus [19]): Dose-dependent effect | Activity (Mus musculus): Dose-dependent effect | ED50 (Mus musculus): 40 mg/kg | Activity (Rattus norvegicus [24]): Active
